Source: PubChem BioAssay (several laboratories)
NPY2 pot ag – NPY-Y2 potentiators or agonists, primary screen, cell-based; 220,000 compounds, 0.45% hits; activation, % at 3.6 µM; cells expressing NPY-Y2, potentiator/agonist read-out; Neuropeptide Y receptor type 2 (Homo sapiens), P49146; in the data active = activation above about 27%;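 note: cells stimulated with NPY near EC25 plus isoproterenol at EC100; 0% = vehicle plus submaximal agonist and 100% = vehicle plus saturating agonist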
Furin inh – human furin inhibitors, primary screen, biochemical, fluorescence intensity; P09958; purified furin, fluorogenic substrate cleavage; 220,000 compounds, 0.061% hits; inhibition, % at 20 µM or 30 µM; AID 463115, 2010; in the data active = inhibition above about 25%
NPY-Y1 antag – NPY-Y1 receptor antagonists, primary screen, cell-based. 200,000 compounds, 1% hits. HEK293-CNG Y1 cells, membrane potential fluorescence; NPY at EC95, then isoproterenol. Neuropeptide Y receptor type 1 (Homo sapiens), P25929. inhibition, % at 3.6 µM. AID 1040, 2008;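 active = inhibition above the campaign mean inhibition of all tested compounds plus 3 SD, cut at about 20% in these data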;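 note: 0% = DMSO wells given NPY plus isoproterenol and 100% = isoproterenol alone without NPY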
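Material: HEK293 cells with Y1 receptor plus CNG channel; times: compound incubation 1 h at room temperature, readout 45 min post-stimulation; signal: fluorescence, membrane potential probe; read-out basis: fluorescence ratio normalized to % inhibition between controls; benchmarks: full-block control isoproterenol-only wells, zero-block control NPY plus isoproterenol wells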
KCC2 mod – KCC2 cotransporter modulators, thallium flux, primary screen, cell-based, HEK293 KCC2, FluoZin-2 fluorescence, MLSMR | Solute carrier family 12 member 5 (Homo sapiens), Q9H2X9 | KCC2 cells, thallium flux FluoZin-2 fluorescence | B-score of Tl+ flux slope (higher = more flux/activation; lower = inhibition) at 10 µM | 190,000 compounds, 2.2% hits | AID 1456, 2008;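 active = thallium flux slope and its plate-corrected score both differing from the plate sample mean at a set confidence after two filtering rounds, in either direction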;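 note: slope of fluorescence scaled to starting intensity during 10 to 20 s after thallium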
NPY1 pot ag – NPY-Y1 receptor potentiators or agonists, primary screen, cell-based; Neuropeptide Y receptor type 1 (Homo sapiens), P25929; NPY-Y1 expressing cells, potentiator/agonist activation; activation, % at 3.6 µM; 220,000 compounds, 0.37% hits; in the data active = activation above about 33%, passing the limit was not always enough;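 note: cells stimulated with NPY at EC10 then isoproterenol at EC100; 0% = low agonist plus stimulus and 100% = saturating agonist plus stimulus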
NPY Y2 blocker – NPY-Y2 receptor antagonists, primary screen, cell-based; Neuropeptide Y receptor type 2 (Homo sapiens), P49146; NPY-Y2 expressing cells, antagonist mode; inhibition, % at 2.7 µM; 140,000 compounds, 0.99% hits; in the data active = inhibition above about 17%;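 note: 0% = vehicle with agonist challenge and 100% = reference antagonist with challenge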
KCC2 secondary – KCC2 modulators in sodium-free buffer, confirmation, cell-based, HEK293 KCC2, thallium flux, secondary assay; normalised thallium flux (F/F0 slope) at 10 µM; FluoZin2 fluorescence; hits give high values; 3,700 compounds, 15% hits; AID 1713, 2009; shares compounds with KCC2 mod;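 active = thallium flux slope above the same plate's solvent-only control mean plus 3 SD; inconclusive = the two replicate wells disagree; inactive = no significant difference from solvent-only control wells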
KCC2 bumet counter – thallium flux persisting under bumetanide in KCC2 cells, confirmation, counter-screen for KCC2 modulator project, cell-based, HEK293 KCC2, FluoZin2, secondary assay 3. shares compounds with KCC2 mod. HEK293-KCC2 + bumetanide/ouabain; hits give high values. normalized thallium flux at 10 µM. 3,700 compounds, 49% hits;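 active = thallium entry rate above the same plate's blocked-transporter control wells by more than 3 SD; inconclusive = the two repeat wells disagree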;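 note: raw slope of fluorescence over initial fluorescence between 10 and 20 s after thallium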
KCC2 secondary2 – KCC2 modulators without ouabain present, confirmation, cell-based, HEK293 KCC2, thallium flux, FluoZin2, secondary assay 2 | thallium flux FluoZin2 fluorescence; actives lie on both sides; F/F0 rise rate, 10–20 s post-thallium | normalized thallium flux at 10 µM | shares compounds with KCC2 mod | 3,700 compounds, 23% hits;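 active = thallium flux slope more than 3 SD above or below the plate's solvent-only control mean, mostly below; inconclusive = the two repeat wells disagreed; inactive = no significant shift from solvent-only controls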;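 note: raw slope with 0.1% DMSO as baseline and bumetanide as block control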
HEK counter1 – thallium flux modulation in parental HEK cells, confirmation, counter-screen for KCC2 modulator project, cell-based, counterscreen 1; shares compounds with KCC2 mod; HEK293 parental cells, thallium flux FluoZin2, ouabain; baseline-ratio fluorescence slope, 10–20 s after thallium; thallium flux rate (normalised fluorescence) at 10 µM; 3,700 compounds, 46% hits;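 active = thallium flux rate significantly above the same plate's solvent-only control wells, beyond their mean plus 3 SD; inconclusive = the two replicate wells gave conflicting results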
KCC2 retest ouab – KCC2 inhibitors and activators, ouabain retest, confirmation, HEK-KCC2 cells | shares compounds with KCC2 mod | HEK293-KCC2, thallium flux FluoZin2 fluorescence; bidirectional: low = inhibitor, high = activator | raw Tl+ flux slope (below DMSO = inhibition, above = activation) at 10 µM | 3,700 compounds, 48% hits | AID 1717, 2009;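 active = thallium flux slope beyond 3 SD from same-plate DMSO control mean in most replicates, usually higher, sometimes lower; inconclusive = repeat tests gave conflicting results; inactive = no significant difference from controls in most replicates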;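 note: slope of initial-normalized fluorescence between seconds 10 and 20 after thallium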
HEK counter2 – native HEK Tl+ uptake effects, second counter-screen – HEK cells, counterscreen 2, counter-screen for KCC2 modulator project, confirmation | shares compounds with KCC2 mod | HEK293 parental, thallium flux FluoZin-2 fluorescence slope | thallium flux slope at 10 µM | 3,700 compounds, 33% hits | AID 1718, 2009;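 active = thallium flux slope above the same plate's solvent-control mean plus 3 SD in both duplicate wells; inconclusive = duplicate wells that disagreed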;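 note: run without ouabain in cells lacking the KCC2 cotransporter; slope of fluorescence scaled to its starting value between 10 and 20 s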
The depositor's hits bear a star; u = inconclusive; x = no result shown. Sampled rows, rich in hits. Any-hit rate of the full collection: about 3.7%.

SMILES	NPY2 pot ag	Furin inh	NPY-Y1 antag	KCC2 mod	NPY1 pot ag	NPY Y2 blocker	KCC2 secondary	KCC2 bumet counter	KCC2 secondary2	HEK counter1	KCC2 retest ouab	HEK counter2
COc1ccc(S(=O)(=O)N(C)CC(=O)N2CCN(Cc3ccccc3)CC2)cc1C	-4	-23	4	-4.1*	-1	-1	0.011	0.006	0.026*	0.0039	0.015*	0.012
O=C(CSc1nnc(-c2ccncc2)n1-c1ccc(Cl)cc1)NCc1cccs1	-6	-12	2	0.49	33	-1	x	x	x	x	x	x
CC(=O)Nc1cc(O)cc(O)c1	-8	-12	x	0.069	14	x	x	x	x	x	x	x
Cc1onc(-c2c(F)cccc2Cl)c1C(=O)N=C(N)N1CCCC1	-13	-26	x	0.017	3	x	x	x	x	x	x	x
COc1ccccc1CN(Cc1nc2ccccc2c(=O)[nH]1)S(=O)(=O)c1ccc(C)cc1	-18	-14	16	x	-35	2	0.0094	0.0059	0.03	0.0071	0.019	0.01
O=C(NC(=S)Nc1ccccc1N1CCOCC1)c1ccc(-c2ccccc2F)o1	-26	-18	x	15*	-41	x	0.011	0.028*	0.037	0.034*	0.031*	0.012
Cc1cc2nc(-c3ccc(SCc4ccc(C(=O)O)cc4)nc3)[nH]c2cc1C	-11	-9	2	-4*	-6	x	0.0072	0.0037	0.026	u	0.014*	0.0091
CCOC(=O)c1cc2c(nc1N)CCCC2	16	-21	x	-0.39	-10	x	x	x	x	x	x	x
CCOC(=O)c1c(NC(=S)NCc2ccccc2)sc2c1CCN(C(=O)OCC)C2	-23	-8	x	4.7*	-24	x	u	0.025*	0.032	0.014*	0.024	0.012*
Cc1[nH]n(-c2ccc(F)cc2)c(=O)c1/C=N/c1sc2c(c1C#N)CCCC2	1	-11	2	x	11	1	x	x	x	x	x	x
COc1ccc(NC(=O)c2cccnc2N2CCCC2)cc1	4	-23	0	x	-3	-1	u	0.005	0.031	0.008	0.019	0.011
O=C(c1cccc(C(F)(F)F)c1)C1CCCN(Cc2cccc(OCCO)c2)C1 (configuration not stated)	-13	-12	4	x	-7	x	x	x	x	x	x	x
CC(=O)Nc1ccc(Nc2cc(C)nc3c(-c4ccccc4)cnn23)cc1	2	-13	-5	-3.9*	39	-3	0.0078	0.0092*	0.032	0.0074	0.02	0.011
CNS(=O)(=O)c1cccc2nsnc12	6	-16	-1	0.14	-12	-2	0.0088	u	0.031	0.008	0.021	0.011
O=C(COC(=O)CC12CC3CC(CC(C3)C1)C2)Nc1cccnc1Cl	-24	-4	4	0.19	-29	x	x	x	x	x	x	x
